In ChEMBL document CHEMBL3102786, “Anilides and quinolones with nitrogen-bearing substituents from benzothiophene and thienothiophene series: synthesis, photochemical synthesis, cytostatic evaluation, 3D-derived QSAR analysis and DNA-binding properties” (Eur J Med Chem, 2014):
pIC50: −log10 of the molar value. Active and inactive are the calls of the source. The calls are words filed in the database; no cut-off is given here.

Assays:
DNA [1] = test: Binding affinity to calf thymus DNA assessed as change in melting temperature at 0.5 drug/DNA ratio by spectrophotometry; type: nucleic-acid assay; settings: Bos taurus
Procedure, shortened: (§1)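 CT-DNA (20 µM) was dialyzed and incubated alone or with compound at drug/base-pair ratio R 0.25–1 in BPE buffer (6 mM Na2HPO4, 2 mM NaH2PO4, 1 mM EDTA, pH 7.1). A260 was read every min from 20–100 °C at 1 °C/min against a compound-matched reference. Tm was taken from the first-derivative midpoint, and ΔTm = Tm(drug+DNA) − Tm(DNA alone).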

DNA [2] = test: Binding affinity to calf thymus DNA assessed as change in melting temperature at 0.25 drug/DNA ratio by spectrophotometry; type: nucleic-acid assay; settings: Bos taurus; procedure, shortened: as §1
DNA [3] = test: Binding affinity to calf thymus DNA assessed as change in melting temperature at 1 drug/DNA ratio by spectrophotometry; type: nucleic-acid assay; settings: Bos taurus; procedure, shortened: as §1
DNA [4] = test: Binding affinity to calf thymus DNA assessed as hypochromic effect at 20 uM by UV-Visible spectroscopy relative to control; type: nucleic-acid assay; settings: Bos taurus
Procedure, shortened: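 Compound (20 µM) in BPE buffer pH 7.1 was titrated with CT-DNA, 10–100 µM in 10 µM steps and then to 200 µM in 20 µM steps (base pairs). Spectra were recorded from 230–530 nm in a 10 mm quartz cuvette, referenced against a cuvette holding the same DNA concentration.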

Nucleic Acid [5] = test: Binding affinity to Escherichia coli supercoiled pUC19 DNA assessed as intercalation at 20 to 50 uM by agarose gel electrophoresis in presence of human DNA topoisomerase 1; type: nucleic-acid assay
Procedure, shortened: (§2)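 Supercoiled pUC19 plasmid was incubated with or without compound across the stated µM range, then relaxed with human topoisomerase I. Reactions were stopped with SDS and proteinase K. Samples were run on a 1% agarose gel in TBE for 2 h at 120 V and post-stained with ethidium bromide. Supercoiled, relaxed and nicked bands were scored under UV.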

[6] = target: DNA topoisomerase 2-alpha (Homo sapiens) (UniProt P11388); test: Inhibition of DNA topoisomerase 2 (unknown origin)-mediated DNA cleavage assessed as linear band at 50 uM by agarose gel electrophoresis
Procedure, shortened: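 Topoisomerase II DNA cleavage assay was run per an earlier method, with etoposide as the Topo II poison positive control. Compounds came from 10 mM DMSO stocks freshly diluted in aqueous buffer.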

[7] = target: T1, DNA topoisomerase 1 (Homo sapiens) (UniProt P11387); test: Inhibition of human topoisomerase 1-mediated DNA cleavage assessed as accumulation of nicked DNA at 1 to 50 uM by agarose gel electrophoresis; procedure, shortened: as §2
T1 sequence (whole entry): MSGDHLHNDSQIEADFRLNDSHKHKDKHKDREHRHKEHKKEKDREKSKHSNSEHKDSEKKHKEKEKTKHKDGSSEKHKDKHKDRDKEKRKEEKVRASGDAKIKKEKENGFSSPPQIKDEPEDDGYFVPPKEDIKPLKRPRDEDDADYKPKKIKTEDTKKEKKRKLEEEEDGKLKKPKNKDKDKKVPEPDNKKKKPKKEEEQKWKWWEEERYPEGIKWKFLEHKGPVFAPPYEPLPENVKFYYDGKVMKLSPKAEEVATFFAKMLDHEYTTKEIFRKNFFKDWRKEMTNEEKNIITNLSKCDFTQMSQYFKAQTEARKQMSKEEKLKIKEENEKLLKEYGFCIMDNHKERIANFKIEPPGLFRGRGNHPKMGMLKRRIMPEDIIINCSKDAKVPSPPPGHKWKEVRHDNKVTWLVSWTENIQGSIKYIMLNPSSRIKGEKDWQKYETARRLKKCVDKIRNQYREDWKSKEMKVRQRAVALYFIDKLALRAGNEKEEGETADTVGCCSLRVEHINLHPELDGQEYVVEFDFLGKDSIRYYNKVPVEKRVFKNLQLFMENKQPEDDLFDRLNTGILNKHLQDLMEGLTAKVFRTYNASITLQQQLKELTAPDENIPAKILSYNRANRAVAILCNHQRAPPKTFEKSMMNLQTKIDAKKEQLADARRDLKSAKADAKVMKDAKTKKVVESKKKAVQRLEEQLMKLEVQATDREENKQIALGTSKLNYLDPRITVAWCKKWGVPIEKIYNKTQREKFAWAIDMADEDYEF

[8] = Cytotoxicity against human H460 cells after 72 hrs by MTT assay; type: functional, cell-based, NCI-H460
Procedure, shortened: (§3)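 HCT 116 and H 460 were seeded at 3×10^4 cells/mL and MCF-7 at 5×10^4 cells/mL in DMEM with 10% FBS, 2 mM glutamine and antibiotics, at 37 °C in 5% CO2. Compounds were added after 24 h (DMSO <1%). After 72 h, MTT absorbance was read at 570 nm. Runs were technical quadruplicates with ≥2 biological replicates, and IC50 was obtained by linear interpolation around 50% growth.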

HCT-116 = test: Cytotoxicity against human HCT116 cells after 72 hrs by MTT assay; type: functional, cell-based; procedure, shortened: as §3
MCF7 = test: Cytotoxicity against human MCF7 cells after 72 hrs by MTT assay; type: functional, cell-based; procedure, shortened: as §3
Nucleic Acid [9] = test: Binding affinity to Escherichia coli supercoiled pUC19 DNA assessed as intercalation at 0.2 to 5 uM by agarose gel electrophoresis in presence of human DNA topoisomerase 1; type: nucleic-acid assay; procedure, shortened: as §2
DNA [10] = test: Binding affinity to calf thymus DNA at 50 uM by circular dichroism spectra analysis; type: nucleic-acid assay; settings: Bos taurus
Procedure, shortened: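 Drug (50 µM) was incubated in BPE buffer with or without CT-DNA at 0.1–100 µM. CD spectra were recorded from 480 to 230 nm in a 10 mm quartz cell at 20 °C under Peltier control.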

[11] = Binding affinity to DNA (unknown origin) assessed as inhibition of DNase1-mediated cleavage at 2 to 5 uM by DNase1 footprinting assay
Procedure, shortened: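 DNase I footprinting run essentially per an earlier protocol. Gels were exposed to a storage screen at room temperature and then scanned. Compounds were made as 10 mM DMSO stocks and freshly diluted into aqueous buffer.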

Nucleic Acid [12] = test: Binding affinity to Escherichia coli supercoiled pUC19 DNA assessed as intercalation at 1 to 50 uM by agarose gel electrophoresis in presence of human DNA topoisomerase 1; type: nucleic-acid assay; procedure, shortened: as §2

Sequence of DNA topoisomerase 2-alpha (Homo sapiens) (P11388 whole entry): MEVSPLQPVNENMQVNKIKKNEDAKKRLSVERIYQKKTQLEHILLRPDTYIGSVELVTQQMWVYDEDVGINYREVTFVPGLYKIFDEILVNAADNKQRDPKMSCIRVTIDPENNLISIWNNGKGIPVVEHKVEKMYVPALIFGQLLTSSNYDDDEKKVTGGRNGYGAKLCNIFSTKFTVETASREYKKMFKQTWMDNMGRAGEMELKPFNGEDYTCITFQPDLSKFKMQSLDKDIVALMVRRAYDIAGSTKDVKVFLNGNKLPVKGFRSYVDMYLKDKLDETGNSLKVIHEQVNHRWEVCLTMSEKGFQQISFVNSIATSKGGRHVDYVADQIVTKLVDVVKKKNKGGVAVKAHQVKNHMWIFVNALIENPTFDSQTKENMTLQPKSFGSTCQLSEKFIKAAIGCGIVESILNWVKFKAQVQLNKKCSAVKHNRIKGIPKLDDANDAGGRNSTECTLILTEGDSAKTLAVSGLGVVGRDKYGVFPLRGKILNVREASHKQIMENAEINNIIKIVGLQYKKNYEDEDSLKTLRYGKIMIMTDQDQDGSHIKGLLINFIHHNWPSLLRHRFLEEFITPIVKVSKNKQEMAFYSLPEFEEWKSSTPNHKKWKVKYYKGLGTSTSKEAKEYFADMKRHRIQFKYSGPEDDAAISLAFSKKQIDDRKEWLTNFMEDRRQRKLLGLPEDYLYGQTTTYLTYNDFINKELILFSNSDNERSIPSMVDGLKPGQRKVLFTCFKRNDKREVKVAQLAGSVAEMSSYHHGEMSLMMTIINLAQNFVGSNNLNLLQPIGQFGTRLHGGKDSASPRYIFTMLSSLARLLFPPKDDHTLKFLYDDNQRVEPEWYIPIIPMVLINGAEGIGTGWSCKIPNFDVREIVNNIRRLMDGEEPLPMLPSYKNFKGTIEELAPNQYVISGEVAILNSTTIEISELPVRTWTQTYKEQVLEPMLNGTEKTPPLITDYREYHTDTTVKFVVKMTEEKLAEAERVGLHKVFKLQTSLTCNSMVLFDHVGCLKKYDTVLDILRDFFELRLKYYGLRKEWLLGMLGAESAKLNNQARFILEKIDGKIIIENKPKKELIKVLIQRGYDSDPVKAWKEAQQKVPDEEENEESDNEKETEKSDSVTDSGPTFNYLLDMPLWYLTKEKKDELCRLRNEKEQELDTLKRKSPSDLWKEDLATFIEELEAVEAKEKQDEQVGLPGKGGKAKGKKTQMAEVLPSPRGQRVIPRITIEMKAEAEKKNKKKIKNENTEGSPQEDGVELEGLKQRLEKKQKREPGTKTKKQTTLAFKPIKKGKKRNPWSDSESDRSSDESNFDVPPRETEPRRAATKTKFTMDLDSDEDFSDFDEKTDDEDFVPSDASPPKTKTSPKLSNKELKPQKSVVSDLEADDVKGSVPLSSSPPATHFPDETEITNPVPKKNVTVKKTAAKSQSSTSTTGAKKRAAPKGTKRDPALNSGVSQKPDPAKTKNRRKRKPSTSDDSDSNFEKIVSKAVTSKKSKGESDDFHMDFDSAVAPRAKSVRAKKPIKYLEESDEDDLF

| SMILES | Activity (DNA [1]) | Activity (DNA [2]) | Activity (DNA [3]) | Topo II DNA cleavage inhibition (active/not active) [6] | inhibition [7] | pIC50 ([8]; Homo sapiens, NCI-H460, 72 h) | pIC50 (HCT-116; Homo sapiens, HCT-116, 72 h) | pIC50 (MCF7; Homo sapiens, MCF7, 72 h) | also measured |
| --- | --- | --- | --- | --- | --- | --- | --- | --- | --- |
| C[N+](C)(C)c1ccc(NC(=O)c2sc3ccccc3c2Cl)cc1 | – | – | – | Active | inactive | 4.70 | 4.77 | 4.77 | ΔTm (DNA [1]): 1 °C; ΔTm (DNA [3]): 3 °C; Activity (DNA [4]): 23%; Activity (Nucleic Acid [5]): Active |
| O=C(Nc1ccc([N+](=O)[O-])cc1)c1sc2sccc2c1Cl | – | – | – | – | – | < 4.00 | < 4.00 | ≤ 4.00 | – |
| O=C(Nc1ccc([N+](=O)[O-])cc1)c1sc2ccccc2c1Cl | inactive | inactive | inactive | inactive | – | 4.26 | ≤ 4.00 | < 4.00 | – |
| CN(C)c1ccc(NC(=O)c2sc3ccccc3c2Cl)cc1 | inactive | inactive | inactive | inactive | – | < 4.00 | < 4.00 | < 4.00 | – |
| Nc1ccc(NC(=O)c2sc3ccccc3c2Cl)cc1 [listing 1 of 3 here] | – | – | – | – | – | – | – | – | pIC50 (MCF7; mcf7): ≤ 4.00 |
| Nc1ccc(NC(=O)c2sc3ccccc3c2Cl)cc1 [listing 2 of 3 here] | inactive | inactive | inactive | inactive | inactive | – | – | – | Activity (Nucleic Acid [12]): inactive |
| CC(=O)Nc1ccc(NC(=O)c2sc3ccccc3c2Cl)cc1 | inactive | inactive | inactive | inactive | – | < 4.00 | < 4.00 | < 4.00 | – |
| O=c1[nH]c2ccc([N+](=O)[O-])cc2c2c1sc1ccccc12 | – | – | – | inactive | inactive | 4.74 | 4.66 | 4.31 | Activity (Nucleic Acid [12]): inactive |
| Nc1ccc(NC(=O)c2sc3ccccc3c2Cl)cc1 [listing 3 of 3 here] | – | – | – | – | – | < 4.00 | ≤ 4.00 | – | pIC50 (MCF7; mcf7): 4.62 |
| CN(C)c1ccc(NC(=O)c2sc3sccc3c2Cl)cc1 | – | – | – | – | – | < 4.00 | < 4.00 | < 4.00 | – |
| Nc1ccc2[nH]c(=O)c3sc4ccccc4c3c2c1 [listing 2 of 3 here] | – | – | – | – | – | – | – | – | pIC50 ([8]; nci-h460): 5.05; pIC50 (HCT-116; hct-116): 5.40 |
| CC(=O)Nc1ccc(NC(=O)c2sc3sccc3c2Cl)cc1 | – | – | – | – | – | < 4.00 | ≤ 4.00 | < 4.00 | – |
| Nc1ccc2[nH]c(=O)c3sc4ccccc4c3c2c1 [listing 3 of 3 here] | – | – | – | – | – | 5.22 | 5.52 | 5.70 | – |
| CC(=O)N(C)c1ccc2c(c1)c1c(sc3ccccc31)c(=O)n2C | – | – | – | – | – | 4.40 | 4.85 | ≤ 4.00 | – |

Now from value to compound, other results behind:

| Activity (DNA [1]) | Activity (DNA [2]) | Activity (DNA [3]) | Topo II DNA cleavage inhibition (active/not active) [6] | inhibition [7] | SMILES | pIC50 ([8]; Homo sapiens, NCI-H460, 72 h) | pIC50 (HCT-116; Homo sapiens, HCT-116, 72 h) | pIC50 (MCF7; Homo sapiens, MCF7, 72 h) | also measured |
| --- | --- | --- | --- | --- | --- | --- | --- | --- | --- |
| inactive | inactive | inactive | inactive | inactive | Nc1ccc2[nH]c(=O)c3sc4ccccc4c3c2c1 [listing 1 of 3 here] | – | – | – | ΔTm (DNA [1]): 2 °C; Activity (DNA [4]): 58%; Activity (Nucleic Acid [5]): Active |
| inactive | inactive | inactive | inactive | inactive | CC(=O)Nc1ccc2[nH]c(=O)c3sc4ccccc4c3c2c1 | < 4.00 | 4.52 | 4.12 | Activity (Nucleic Acid [5]): Active |
| – | – | – | inactive | inactive | Cn1c(=O)c2sc3ccccc3c2c2cc([N+](C)(C)C)ccc21 | 4.74 | 5.30 | 5.00 | ΔTm (DNA [1]): 2.9 °C; Activity (Nucleic Acid [9]): Active; ΔTm (DNA [3]): 5.9 °C; Activity (DNA [4]): 48%; Activity (DNA [10]): inactive; Activity [11]: Active |
| – | – | – | inactive | inactive | CN(C)c1ccc2c(c1)c1c(sc3ccccc31)c(=O)n2C | 4.89 | 5.30 | 4.80 | ΔTm (DNA [1]): 0 °C; ΔTm (DNA [3]): 3 °C; Activity (DNA [4]): 46%; Activity (Nucleic Acid [5]): Active |
| inactive | inactive | inactive | inactive | inactive | CN(C)c1ccc2[nH]c(=O)c3sc4ccccc4c3c2c1 | 4.43 | 5.15 | 5.15 | Activity (Nucleic Acid [12]): inactive |
| – | – | – | inactive | inactive | CC(=O)Nc1ccc2c(c1)c1c(sc3ccccc31)c(=O)n2CCCN(C)C | 6.52 | 6.70 | 6.22 | ΔTm (DNA [1]): 12.7 °C; Activity (Nucleic Acid [9]): Active; ΔTm (DNA [2]): 10 °C; ΔTm (DNA [3]): 19 °C; Activity (DNA [4]): 24%; Activity [11]: Active |
